Publication PMC7274092 (Nature biomedical engineering, 2020)

Legend:
[1] = Diffusion-ordered NMR spectroscopy; type: physicochemical; conditions: approximated from DOSY diffusion rate by the Stokes-Einstein relationship
liver and kidney = test: Biocompatibility of CB[7]-PEG in healthy rats; type: in vivo, Sprague Dawley rats; conditions: s.c. 0.2 mg/kg once daily for six weeks, n=4
Method in brief: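 Healthy 10-week-old Sprague Dawley rats (n=4) received CB[7]-PEG at 0.2 mg/kg s.c. in PBS (pH 7.4) once daily for six weeks. […] Blood chemistry was run on an automated analyzer from samples taken on days 14, 28 and 42. At endpoint, liver and kidney were collected for single-blinded histopathology.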

[2] = insulin hexamer, for comparison; cited from earlier work

| Compound | hydrodynamic radius (Rh) [1] [nm] | further results |
| --- | --- | --- |
| CC[C@H](C)[C@H](NC(=O)[C@@H]1CCCN1C(=O)CNC(=O)[C@H](Cc1ccccc1)NC(=O)[C@H](CC(N)=O)NC(=O)[C@H](CC(N)=O)NC(=O)[C@H](CO)NC(=O)[C@H](CO)NC(=O)[C@H](Cc1c[nH]cn1)NC(=O)[C@@H](NC(=O)[C@H](CC(C)C)NC(=O)[C@H](Cc1ccccc1)NC(=O)[C@H](CC(N)=O)NC(=O)[C@H](C)NC(=O)[C@H](CC(C)C)NC(=O)[C@H](CCCNC(=N)N)NC(=O)[C@H](CCC(N)=O)NC(=O)[C@@H](NC(=O)[C@H](C)NC(=O)[C@@H]1CSSC[C@H](NC(=O)[C@@H](N)CCCCN)C(=O)N[C@@H](CC(N)=O)C(=O)N[C@@H]([C@@H](C)O)C(=O)N[C@@H](C)C(=O)N[C@@H]([C@@H](C)O)C(=O)N1)[C@@H](C)O)C(C)C)C(=O)N[C@@H](CC(C)C)C(=O)N1CCC[C@H]1C(=O)N1CCC[C@H]1C(=O)N[C@H](C(=O)N[C@@H](CC(N)=O)C(=O)N[C@H](C(=O)NCC(=O)N[C@@H](CO)C(=O)N[C@@H](CC(N)=O)C(=O)N[C@H](C(=O)N[C@@H](Cc1ccc(O)cc1)C(N)=O)[C@@H](C)O)C(C)C)[C@@H](C)O [pramlintide] | 1.2 |  |
| cucurbit[7]uril-conjugated polyethylene glycol [CB[7]-PEG] |  | blood chemistry and liver/kidney histopathology vs untreated controls (liver and kidney): No differences |
| insulin aspart | ~2.2 |  |
| insulin hexamer: hexameric association state of insulin |  | hydrodynamic radius [2]: approximately 2.8 nm |
